Laboratory results reported in ChEMBL document CHEMBL2163220 (J Med Chem, 2012).
Calls of active or inactive are those of the source. No cut-off for these calls is given here.

What was measured:
[1] = test system: PC-3; test: Agonist activity at androgen receptor T887A mutant expressed in human PC3 cells assessed as stimulation of receptor transactivation at 0.1 to 1 uM by luciferase reporter gene assay; assay type: functional, cell-based
Outline: (§1)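 Full-length wild-type or mutant AR plasmid transiently transfected into PC-3 cells with MMTV-luc and Renilla luciferase reporters. Cells treated with DMSO vehicle or compound at 0.1 and 1 μM, alone or with 0.1 nM DHT. Luciferase read as relative luciferase units. Run in triplicate.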

[2] = test system: T1, Androgen receptor (Homo sapiens), P10275 [H875Y]; test: Antagonist activity at androgen receptor H874Y mutant expressed in human PC3 cells assessed as reduction in DHT-induced receptor transactivation at 0.1 to 1 uM by luciferase reporter gene assay; assay type: functional, cell-based; conditions: PC-3; outline: as §1
T1 sequence (whole entry): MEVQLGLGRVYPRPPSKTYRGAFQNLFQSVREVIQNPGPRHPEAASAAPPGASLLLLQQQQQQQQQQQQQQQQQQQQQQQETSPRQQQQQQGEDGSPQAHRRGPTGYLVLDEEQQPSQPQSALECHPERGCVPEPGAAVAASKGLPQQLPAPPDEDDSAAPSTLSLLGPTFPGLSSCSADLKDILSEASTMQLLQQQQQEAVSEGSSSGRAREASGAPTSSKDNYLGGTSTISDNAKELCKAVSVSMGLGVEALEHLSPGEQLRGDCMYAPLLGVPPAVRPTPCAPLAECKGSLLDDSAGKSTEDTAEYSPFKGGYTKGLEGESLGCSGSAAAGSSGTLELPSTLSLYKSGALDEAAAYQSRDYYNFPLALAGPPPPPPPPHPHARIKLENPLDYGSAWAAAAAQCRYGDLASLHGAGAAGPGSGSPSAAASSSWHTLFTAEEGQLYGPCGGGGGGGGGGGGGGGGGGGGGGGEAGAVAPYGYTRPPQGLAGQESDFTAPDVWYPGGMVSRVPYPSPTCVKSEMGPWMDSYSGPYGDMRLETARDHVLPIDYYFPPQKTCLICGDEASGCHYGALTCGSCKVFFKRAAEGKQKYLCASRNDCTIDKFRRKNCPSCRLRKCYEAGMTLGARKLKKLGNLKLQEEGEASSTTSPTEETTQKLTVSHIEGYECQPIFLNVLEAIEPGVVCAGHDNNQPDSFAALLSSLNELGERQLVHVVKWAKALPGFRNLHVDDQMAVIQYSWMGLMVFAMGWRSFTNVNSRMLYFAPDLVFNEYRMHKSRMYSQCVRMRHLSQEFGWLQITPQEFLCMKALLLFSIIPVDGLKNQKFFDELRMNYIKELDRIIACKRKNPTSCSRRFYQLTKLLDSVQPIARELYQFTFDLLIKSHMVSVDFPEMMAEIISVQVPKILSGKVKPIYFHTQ

[3] = test system: CWR22R; test: Cytotoxicity against human 22Rv1 cells incubated for 72 hrs by MTT assay; assay type: functional, cell-based; conditions: 22Rv1, 72 h
Outline: (§2)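 MTT assay run across a panel of prostate cancer cell lines.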

[4] = test system: PC-3; test: Antagonist activity at androgen receptor ARv7 mutant lacking ligand binding domain expressed in human PC3 cells assessed as reduction in DHT-induced receptor transactivation at 1 uM by luciferase reporter gene assay; assay type: cell-based
Outline: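 AR-v7 (lacks LBD), MMTV-Luc and pRL-TK (Renilla) plasmids transiently transfected into PC-3 cells; cells treated with DMSO vehicle, 0.1 nM DHT, or test compound at 1 μM; transactivation read as luciferase activity (relative luciferase units).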

[5] = target: T2, Glucocorticoid receptor (Homo sapiens) (UniProt P04150); test: Agonist activity at glucocorticoid receptor expressed in human PC3 cells assessed as stimulation of receptor transactivation at 1 uM by luciferase reporter gene assay; assay type: functional, cell-based; conditions: PC-3
T2 sequence (whole entry): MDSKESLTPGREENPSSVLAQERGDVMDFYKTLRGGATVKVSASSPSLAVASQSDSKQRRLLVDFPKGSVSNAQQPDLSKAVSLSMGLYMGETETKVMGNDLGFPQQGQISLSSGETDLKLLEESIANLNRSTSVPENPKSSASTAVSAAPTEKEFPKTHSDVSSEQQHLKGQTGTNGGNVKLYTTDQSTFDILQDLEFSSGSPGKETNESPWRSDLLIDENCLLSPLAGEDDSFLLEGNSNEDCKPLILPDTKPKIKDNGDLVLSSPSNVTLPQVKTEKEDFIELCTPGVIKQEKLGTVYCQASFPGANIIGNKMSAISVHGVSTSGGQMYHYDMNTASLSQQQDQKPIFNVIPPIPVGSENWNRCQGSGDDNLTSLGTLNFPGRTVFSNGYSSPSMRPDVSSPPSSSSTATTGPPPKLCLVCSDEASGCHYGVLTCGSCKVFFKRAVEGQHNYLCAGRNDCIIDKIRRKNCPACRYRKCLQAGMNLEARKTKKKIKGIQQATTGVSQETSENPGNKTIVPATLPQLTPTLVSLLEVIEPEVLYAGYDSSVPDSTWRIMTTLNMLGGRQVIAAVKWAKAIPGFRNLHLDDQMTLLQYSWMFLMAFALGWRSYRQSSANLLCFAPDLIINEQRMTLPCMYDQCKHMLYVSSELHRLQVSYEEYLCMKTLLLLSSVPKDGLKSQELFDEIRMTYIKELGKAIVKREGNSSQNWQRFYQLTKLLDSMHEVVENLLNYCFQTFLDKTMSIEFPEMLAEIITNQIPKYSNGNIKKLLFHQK
Outline: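 PC-3 cells express GR endogenously and were transfected only with the MMTV-luc reporter. Compound tested at 1 μM, alone or against transactivation induced by 10 nM dexamethasone. Read-out was luciferase reporter activity.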

[6] = test system: T1, Androgen receptor (Homo sapiens), P10275 [H875Y]; test: Agonist activity at androgen receptor H874Y mutant expressed in human PC3 cells assessed as stimulation of receptor transactivation at 0.1 to 1 uM by luciferase reporter gene assay; assay type: functional, cell-based; conditions: PC-3; outline: as §1
[7] = test system: PC-3; test: Cytotoxicity against human PC3 cells incubated for 72 hrs by MTT assay; assay type: functional, cell-based; conditions: PC-3, 72 h; outline: as §2

Activity [2]: inactive
Activity [5]: inactive
Activity [6]: inactive
Compound: Cc1coc2c1C(=O)C(=O)c1c-2ccc2c1CCCC2(C)C [TANSHINONE IIA]
Activity [1]: inactive
IC50 [3]: 6.7 µM
Activity [4]: inactive
IC50 [7]: 3.3 µM
